Data: ChEMBL document CHEMBL5154895, “Mechanistic Studies and In Vivo Efficacy of an Oxadiazole-Containing Antibiotic” (J Med Chem, 2022)
≈ marks a conversion by molar mass, not a printed value. Calls of active or inactive are those of the source. The rule behind the calls is not given here.

Columns and labels:
Staphylococcus aureus [1] = test: Downregulation of membrane protein expression in Staphylococcus aureus measured after 2 hrs by LC-MS/MS analysis; type: functional
Procedure, shortened: (§1)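 S. aureus ATCC 25923 at OD600 0.6 exposed to compound or DMSO control for 2 h at 37°C, normalized to OD600 1.1 and PBS-washed. Cells were pressure-cycling lysed in 100 mM ammonium bicarbonate, and 50 μg protein was acetone-precipitated, reduced and alkylated, then Trypsin/Lys-C digested and C18-desalted. About 1 μg peptides went to LC-MS/MS. Label-free quantitation kept proteins present in all 3 samples, filtered at p <0.05.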

Staphylococcus aureus [2] = test: Antibacterial activity against methicillin-sensitive Staphylococcus aureus ATCC 6538 assessed as inhibition of bacterial growth incubated for 18 to 20 hrs by broth microdilution method; type: functional; conditions: time 18-20 hrs
Procedure, shortened: (§2)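 Broth microdilution per CLSI. Inoculum was set to 0.5 McFarland and diluted in CAMHB to about 5×10^5 CFU/mL. Serial dilutions of agent were incubated aerobically at 37 °C for 18–20 h. MIC was read visually as the lowest concentration with complete growth inhibition.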

Staphylococcus aureus [3] = test: Upregulation of siderophore biosynthesis protein SbnE expression in Staphylococcus aureus measured after 2 hrs by LC-MS/MS analysis; type: functional; procedure, shortened: as §1
Staphylococcus aureus [4] = test: Antibacterial activity against methicillin-resistant Staphylococcus aureus NRS123 assessed as inhibition of bacterial growth incubated for 18 to 20 hrs by broth microdilution method; type: functional; conditions: time 18-20 hrs; procedure, shortened: as §2
Staphylococcus aureus [5] = test: Antibacterial activity against vancomycin-resistant Staphylococcus aureus 9 assessed as inhibition of bacterial growth incubated for 18 to 20 hrs by broth microdilution method; type: functional; conditions: time 18-20 hrs; procedure, shortened: as §2
Staphylococcus aureus [6] = test: Downregulation of sodium ABC transporter permease protein expression in Staphylococcus aureus measured after 2 hrs by LC-MS/MS analysis; type: functional; procedure, shortened: as §1
Staphylococcus aureus [7] = test: Inhibition of Glc2-DAG in Staphylococcus aureus ATCC 25923 assessed as reduction in alpha-naphthol at 0.25 to 2 ug/ml measured after 5 hrs by thin layer chromatography; conditions: dose 0.25-2 µg/ml
Procedure, shortened: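 Cells were normalized to OD600 0.9 and washed in 0.1 M sodium acetate pH 4.7. Lipids were Bligh-Dyer extracted and dried under nitrogen, then run on TLC with α-naphthol/sulfuric acid staining. The stained band was identified as Glc2-DAG by MALDI-TOF.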

Staphylococcus aureus [8] = test: Upregulation of TraG protein expression in Staphylococcus aureus assessed as log2 of fold change in protein level measured after 2 hrs by LC-MS/MS analysis relative to control; type: functional; procedure, shortened: as §1
Staphylococcus aureus [9] = test: Upregulation of IsdI protein expression in Staphylococcus aureus assessed as log2 of fold change in protein level measured after 2 hrs by LC-MS/MS analysis relative to control; type: functional; procedure, shortened: as §1
Staphylococcus aureus [10] = test: Upregulation of DUF4930 domain-containing protein expression in Staphylococcus aureus measured after 2 hrs by LC-MS/MS analysis; type: functional; procedure, shortened: as §1
Staphylococcus aureus [11] = test: Upregulation of haptoglobin-binding heme uptake protein HarA expression in Staphylococcus aureus measured after 2 hrs by LC-MS/MS analysis; type: functional; procedure, shortened: as §1
Staphylococcus aureus [12] = test: Antibacterial activity against methicillin-resistant Staphylococcus aureus NRS384 assessed as inhibition of bacterial growth incubated for 18 to 20 hrs by broth microdilution method; type: functional; conditions: time 18-20 hrs; procedure, shortened: as §2
[13] = Toxicity in Balb/c mouse infected with methicillin-resistant Staphylococcus aureus USA300 assessed as hemorrhage administered topically twice daily 2 days post infection and measured after 5 days post compound treatment by H and E staining based histopathological analysis; conditions: in vivo, topical_or_ocular, 120 h, time 5 day
Procedure, shortened: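 MRSA USA300-infected punch wounds in mice, n=5. Topical 2% agent or petroleum jelly vehicle twice daily from day 2 for 5 days. The left wound was formalin-fixed, cut into 4-μm sections and H&E-stained. Whole slides were scanned and assessed by a board-certified veterinary pathologist for necrosis, inflammation, haemorrhage and related features.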

Staphylococcus aureus [14] = test: Upregulation of 23S rRNA (pseudouridine(1915)-N(3))-methyltransferase RImH expression in Staphylococcus aureus measured after 2 hrs by LC-MS/MS analysis; type: functional; procedure, shortened: as §1
Staphylococcus aureus [15] = test: Downregulation of glutamyl endopeptidase protein expression in Staphylococcus aureus measured after 2 hrs by LC-MS/MS analysis; type: functional
Procedure, shortened: (§3)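 S. aureus ATCC 25923 at OD600 0.6 was treated with compound or DMSO for 2 h at 37 °C, normalised to OD600 1.1, and washed in PBS. Cells were pressure-lysed in 100 mM ammonium bicarbonate, then acetone-precipitated, reduced with DTT, alkylated with iodoacetamide, and digested with trypsin/Lys-C. Peptides were desalted and run on LC-MS/MS. Label-free quantitation used proteins present in all 3 samples, filtered at p<0.05 against DMSO.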

Staphylococcus aureus [16] = test: Downregulation of DapE protein expression in Staphylococcus aureus assessed as log2 of fold change in protein level measured after 2 hrs by LC-MS/MS analysis relative to control; type: functional; procedure, shortened: as §3
Staphylococcus aureus [17] = test: Downregulation of EssB protein expression in Staphylococcus aureus assessed as log2 of fold change in protein level measured after 2 hrs by LC-MS/MS analysis relative to control; type: functional; procedure, shortened: as §3
Staphylococcus aureus [18] = test: Downregulation of MAP domain-containing protein expression in Staphylococcus aureus measured after 2 hrs by LC-MS/MS analysis; type: functional; procedure, shortened: as §3
Streptococcus pneumoniae = test: Antibacterial activity against […] ATCC 700677 assessed as inhibition of bacterial growth incubated for 18 to 20 hrs by broth microdilution method; type: functional; conditions: time 18-20 hrs
Procedure, shortened: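 Broth microdilution per CLSI. S. pneumoniae was diluted to about 5×10^5 CFU/mL in TSB and incubated with serial dilutions of agent at 37 °C for 18–20 h under 5% CO2. MIC was read visually as the lowest concentration completely inhibiting growth.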

Staphylococcus aureus [19] = test: Upregulation of peptidase M23 protein expression in Staphylococcus aureus assessed as log2 of fold change in protein level measured after 2 hrs by LC-MS/MS analysis relative to control; type: functional; procedure, shortened: as §1
Staphylococcus aureus [20] = test: Antibacterial activity against methicillin-resistant Staphylococcus aureus NRS 386 assessed as inhibition of bacterial growth incubated for 18 to 20 hrs by broth microdilution method; type: functional; conditions: time 18-20 hrs; procedure, shortened: as §2
Staphylococcus aureus [21] = test: Downregulation of peptide ABC transporter permease protein expression in Staphylococcus aureus measured after 2 hrs by LC-MS/MS analysis; type: functional; procedure, shortened: as §1
Staphylococcus aureus [22] = test: Downregulation of nucleoside permease protein expression in Staphylococcus aureus measured after 2 hrs by LC-MS/MS analysis; type: functional; procedure, shortened: as §1
[23] = In vivo antibacterial activity against methicillin-resistant Staphylococcus aureus USA300 infected in Balb/c mouse model assessed as reduction in bacterial infection in skin wounds administered topically twice daily 2 days post infection and measured after 5 days post compound treatment by CFU counting; parameters: scale not given: the % may be the effect or the level left; conditions: time 5 day
Staphylococcus aureus [24] = test: Downregulation of EsaA protein expression in Staphylococcus aureus assessed as log2 of fold change in protein level measured after 2 hrs by LC-MS/MS analysis relative to control; type: functional; procedure, shortened: as §3
Staphylococcus aureus [25] = test: Upregulation of 30S ribosomal protein S20 expression in Staphylococcus aureus measured after 2 hrs by LC-MS/MS analysis; type: functional; procedure, shortened: as §1

## CC1CC(C)CN(S(=O)(=O)c2ccc(C(=O)Nc3nnc(-c4ccc(C(F)(F)F)cc4)o3)cc2)C1 (stereo unspecified)
Staphylococcus aureus [1]
  Activity: Active
Staphylococcus aureus [2]
  MIC: 0.25 µg/mL (≈ 0.492 µM)
Staphylococcus aureus [3]
  Activity: Active
Staphylococcus aureus [4]
  MIC: 0.25 µg/mL (≈ 0.492 µM)
Staphylococcus aureus [5]
  MIC: 0.25 µg/mL (≈ 0.492 µM)
Staphylococcus aureus [6]
  Activity: Active
Staphylococcus aureus [7]
  inhibition: Active
Staphylococcus aureus [8]
  log2FC: 2
Staphylococcus aureus [9]
  log2FC: 3.2
Staphylococcus aureus [10]
  Activity: Active
Staphylococcus aureus [11]
  Activity: Active
Staphylococcus aureus [12]
  MIC: 0.25 µg/mL (≈ 0.492 µM)
[13]
  Activity: Toxic
Staphylococcus aureus [14]
  Activity: Active
Staphylococcus aureus [15]
  Activity: Active
Staphylococcus aureus [16]
  log2FC: -3.3
Staphylococcus aureus [17]
  log2FC: -3.3
Staphylococcus aureus [18]
  Activity: Active
Streptococcus pneumoniae
  MIC: 0.06 µg/mL (≈ 0.118 µM)
Staphylococcus aureus [19]
  log2FC: 2
Staphylococcus aureus [20]
  MIC: 0.25 µg/mL (≈ 0.492 µM)
Staphylococcus aureus [21]
  Activity: Active
Staphylococcus aureus [22]
  Activity: Active
[23]
  Activity: 93.8%
Staphylococcus aureus [24]
  log2FC: -2
Staphylococcus aureus [25]
  Activity: Active
